Results from different studies.
Lines come from different studies, so protocols differ.

With CC(C)(O)c1ccccc1-c1ccc2[nH]c(/C=C/c3ccc(C(F)(F)F)cc3)nc2c1 the MRT was 84 h (male human, plasma; oral, 15 mg, single dose, fasted, healthy volunteers).
With CC1=CC[C@H]2[C@@H]([C@@H]1CC[C@H]1[C@]3(C)CC[C@H](O)C(C)(C)O[C@H]3CC[C@]1(C)O)C(C)(C)CC[C@]2(C)O the IC50 was over 50 µM (KB 3-1; cell growth or viability, MTT; 72 h).
CC(C)(Nc1nc(-c2ccccn2)nc2ccccc12)c1ccccn1 gave a concentration of 5060 ng/mL (female BALB/c mouse, plasma; oral, 50 mg/kg, 4 h).
CC(C)(C)c1ccc(O)c(CN(Cc2cc(C(C)(C)C)ccc2O)C2CCC(NC(N)=O)CC2)c1 (stereo not shown) has a half-life of 2.4 h (male C57BL/6 mouse, plasma; intraperitoneal, 5 mg/kg, single dose).
With c1cnc2ccc(Nc3nc(NC4CC4)c4nc[nH]c4n3)cc2c1 the MRT(0-t) was 8.1 h (human, plasma; oral, 100 mg/m², patients).
With COc1ccc(S(=O)(=O)ON=C2C=C(C)C(=O)C(C)=C2)cc1 the CC50 was over 15.5 µM (HMEC; cell growth or viability).
The IC50 of CN(CCC(=O)O)C(=O)c1ccc2c(c1)CC[C@@H]1[C@@H]2CC[C@]2(C)C(c3cncc(F)c3)=CC[C@@H]12 is reported as 4.1 µM (UDP-glucuronosyltransferase 1A1 (UGT1A1, Homo sapiens, UniProt P22309); enzyme activity, inhibitor; human, liver microsomes).
CC(C)Oc1cccc(-c2cnc(N3CCC(C(N)=O)CC3)s2)c1 has a concentration of 0 nM (male Swiss mouse, brain; oral, 30 mg/kg, 12 h, single dose).
With CC(C)=CCC[C@@]1(C)C(CC[C@H]2[C@]3(C)CC[C@H](O)C(C)(C)O[C@H]3CC[C@@]2(C)O)=C(C)CC[C@H]1O the IC50 was over 50 µM (KB 3-1; cell growth or viability, MTT; 72 h).
With CC(C)CN(C[C@@H](O)[C@H](Cc1ccccc1)NC(=O)O[C@H]1CO[C@H]2OCC[C@H]21)S(=O)(=O)c1ccc(N)cc1 the concentration was 397 ng/mL (BALB/c mouse, plasma; intravenous, 25 mg/kg, 1 h).
